The source made the active and inactive calls. The calls are words filed in the database; no cut-off is given here.

Assay [1] has as its target T1, Cathepsin B (Homo sapiens, UniProt P07858). The following applies: dose 6.25 nM, time 15.0 min.
For assay [2], the target named is T2, Procathepsin L (Homo sapiens, UniProt P07711). Description: Inhibition of cathepsin L (unknown origin) using Cbz-Phe-Arg-AMC as substrate preincubated for 5 mins followed by substrate addition and measured after 10 mins by fluorometric assay. The method in brief: (§1)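 Cathepsin B solution (0.2 ng/µL) or cathepsin L solution (0.02 ng/µL) preincubated with compound at 40 °C for 5 min. Equal volume of pre-warmed Cbz-Phe-Arg-AMC solution added (40 µM for B, 80 µM for L). AMC fluorescence (ex 380/em 460 nm) read continuously for 10 min. Triplicates, two independent experiments, mean ± SEM.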
Target sequence in this assay (P07711 whole entry): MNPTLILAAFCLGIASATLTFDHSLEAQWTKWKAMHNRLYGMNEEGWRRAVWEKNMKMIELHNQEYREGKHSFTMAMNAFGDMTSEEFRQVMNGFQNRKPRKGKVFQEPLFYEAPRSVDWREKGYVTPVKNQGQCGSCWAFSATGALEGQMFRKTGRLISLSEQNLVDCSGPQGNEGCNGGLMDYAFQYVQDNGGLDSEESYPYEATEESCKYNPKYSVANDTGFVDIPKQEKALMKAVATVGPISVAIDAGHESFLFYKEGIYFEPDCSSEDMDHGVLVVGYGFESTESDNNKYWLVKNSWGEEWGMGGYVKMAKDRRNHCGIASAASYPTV

In assay [3] the target is T1, Cathepsin B. Description: Inhibition of cathepsin B (unknown origin) using Cbz-Phe-Arg-AMC as substrate preincubated for 5 mins followed by substrate addition and measured after 10 mins by fluorometric assay. The method in brief: as §1
Assay [4] concerns the target T2, Procathepsin L. To be noted: dose 6.25 nM, time 15.0 min.
Target sequence in this assay (P07711 114-333 limits assumed): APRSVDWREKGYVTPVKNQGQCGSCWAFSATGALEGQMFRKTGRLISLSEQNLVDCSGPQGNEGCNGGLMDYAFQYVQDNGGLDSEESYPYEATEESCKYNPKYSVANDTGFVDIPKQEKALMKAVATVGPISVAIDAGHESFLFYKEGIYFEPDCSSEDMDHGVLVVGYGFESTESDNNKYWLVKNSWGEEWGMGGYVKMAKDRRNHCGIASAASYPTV

The IC50 is the concentration that gives 50% inhibition. Lower therefore signals higher potency. For the molecule `CC(C)C[C@H](NC(=O)[C@H]1O[C@@H]1C(=O)O)C(=O)NCCCCN=C(N)N` [E-64], the inhibition result on Cathepsin B [1] and on Procathepsin L [4] was “Active” each time. Besides, the IC50 was 2.3 nM against Procathepsin L [2] and 4.6 nM at Cathepsin B [3].

The values are drawn from ChEMBL document CHEMBL5107962, “Covalent sortase A inhibitor ML346 prevents Staphylococcus aureus infection of Galleria mellonella” (RSC Med Chem, 2022).
